According to ChEMBL document CHEMBL5500359, “Identification of a new bisindolinone arresting IGROV1 cells proliferation” (Eur J Med Chem, 2024):

Key:
Renal cancer cell line [1] = assay: Cell growth inhibition of human Renal cancer cells incubated for 48 hrs by SRB assay; format: functional
In short: (§1)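 NCI-60 five-concentration screen: lines seeded 5×10^3–4×10^4 cells/well depending on line; compound diluted in fresh medium at scalar concentrations 0–100 or 0–1000 μM; 48 h exposure, in situ fixation, sulforhodamine B protein staining, optical density read; GI50, TGI and LC50 per NCI procedures; panel mean = mean graph midpoint.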

CNS carcinoma cell [2] = assay: Cell growth inhibition of human CNS carcinoma cells incubated for 48 hrs by SRB assay; format: functional; in short: as §1
Prostatic carcinoma cell = assay: Cell growth inhibition of human Prostate carcinoma cells incubated for 48 hrs by SRB assay; format: functional; in short: as §1
[3] = test system: Panel NCI-60 (60 carcinoma cell lines); assay: Cytostatic activity against human Panel NCI-60 (60 carcinoma cell lines) incubated for 48 hrs by SRB assay; format: functional; in short: as §1
NSCLC = assay: Cell growth inhibition of human NSCLC cells incubated for 48 hrs by SRB assay; format: functional; in short: as §1
[4] = Cytotoxicity against human Leukemia cancer cells incubated for 48 hrs by SRB assay; format: functional; conditions: Leukemia cell, read-out: LC50 (the source's name)
In short: (§2)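 NCI DTP five-concentration screen. Cells were seeded at 5 × 10³–4 × 10⁴ cells/well, depending on the line. Compounds were diluted in fresh medium and added at scalar concentrations over 0–1000 µM or 0–100 µM. After 48 h the cells were fixed in situ, stained with sulforhodamine B, and optical density was read. GI50, TGI and LC50 were derived by NCI procedures, and the panel mean is the mean graph midpoint.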

[5] = Cytostatic activity against human Leukemia cancer cells incubated for 48 hrs by SRB assay; format: functional, Leukemia cell; in short: as §1
Breast cancer cell line [6] = assay: Cytotoxicity against human Breast cancer cells incubated for 48 hrs by SRB assay; format: functional; in short: as §1
Breast cancer cell line [7] = assay: Cell growth inhibition of human Breast cancer cells incubated for 48 hrs by SRB assay; format: functional; conditions: read-out: LC50 (the source's name); in short: as §2
[8] = Cell growth inhibition of human Leukemia cancer cells incubated for 48 hrs by SRB assay; format: functional; in short: as §1
[9] = test system: Panel NCI-60 (60 carcinoma cell lines); assay: Cell growth inhibition of human Panel NCI-60 (60 carcinoma cell lines) incubated for 48 hrs by SRB assay; format: functional; in short: as §1
Colon carcinoma cell [10] = assay: Cytotoxicity against human Colon carcinoma cells incubated for 48 hrs by SRB assay; format: functional; in short: as §1
Ovarian cancer cell line [11] = assay: Cytostatic activity against human Ovarian cancer cells incubated for 48 hrs by SRB assay; format: functional; in short: as §1
Colon carcinoma cell [12] = assay: Cytostatic activity against human Colon carcinoma cells incubated for 48 hrs by SRB assay; format: functional; in short: as §1
CNS carcinoma cell [13] = assay: Cytostatic activity against human CNS carcinoma cells incubated for 48 hrs by SRB assay; format: functional; in short: as §1
Melanoma cell line [14] = assay: […] against human Melanoma cells incubated for 48 hrs by SRB assay; format: functional; conditions: read-out: LC50 (the source's name); in short: as §2
Renal cancer cell line [15] = assay: Cytostatic activity against human Renal cancer cells incubated for 48 hrs by SRB assay; format: functional; in short: as §1
Melanoma cell line [16] = assay: Cell growth inhibition of human Melanoma cells incubated for 48 hrs by SRB assay; format: functional; in short: as §1
Ovarian cancer cell line [17] = assay: Cytotoxicity against human Ovarian cancer cells incubated for 48 hrs by SRB assay; format: functional; in short: as §1
Breast cancer cell line [18] = assay: Cytostatic activity against human Breast cancer cells incubated for 48 hrs by SRB assay; format: functional; in short: as §1

SMILES	GI50 (Renal cancer cell line [1]) [µM]	GI50 (CNS carcinoma cell [2]) [µM]	GI (Prostatic carcinoma cell) [µM]	GI [3] [µM]	GI (NSCLC) [µM]	CC50 [4] [µM]	GI [5] [µM]	GI (Breast cancer cell line [6]) [µM]	CC50 (Breast cancer cell line [7]) [µM]	GI50 [8] [µM]	GI50 [9] [µM]	GI (Colon carcinoma cell [10]) [µM]	TGI (Ovarian cancer cell line [11]) [µM]	TGI (Colon carcinoma cell [12]) [µM]	GI (CNS carcinoma cell [13]) [µM]	CC50 (Melanoma cell line [14]) [µM]	GI (Renal cancer cell line [15]) [µM]	GI (Melanoma cell line [16]) [µM]	GI (Ovarian cancer cell line [17]) [µM]	TGI (Breast cancer cell line [18]) [µM]
Cc1cc2c(cc1O)/C(=C\c1cc(C(C)(C)C)cc(C=O)c1O)C(=O)N2	2.57	1.2	0.87	8.91	3.47	81.3	3.72	77.62	1.82	0.68	1.91	38.02	9.55	11.5	10	5.75	11.48	1.78	56.23	14.8
O=C1Nc2ccc(F)cc2/C1=C\c1cccc(/C=C2/C(=O)Nc3ccc(F)cc32)c1	1.58	1.35	1.48	4.47	1.82	7.41	9.77		9.33	1.66	1.62	9.33			3.24	10.2	3.47	1.58	32.4	
CC(C)(C)c1cc(/C=C2/C(=O)Nc3cccc(F)c32)c(O)c(/C=C2/C(=O)Nc3cccc(F)c32)c1	2.45	2.09	2.75	6.46	2.14	22.9	4.79	33.88	2.04	1.58	2.14	16.98	5.89	6.46	6.46	5.5	7.24	2.29	15.49	8.51
CC(C)(C)c1cc(/C=C2/C(=O)Nc3ccc(F)cc32)c(O)c(/C=C2/C(=O)Nc3ccc(F)cc32)c1	4.68	2.95	3.89	13.8	4.17	60.3	12.02	46.77	3.8	3.09	3.8	42.66	15.8	14.8	12.02	9.77	14.13	3.02	47.86	19.5
COc1ccc2c(c1)/C(=C\c1cc(C(C)(C)C)cc(/C=C3/C(=O)N(C)c4ccc(OC)cc43)c1O)C(=O)N2C	2.51	1.91	3.09	6.61	2.34	100	20.42	36.31	2.24	2.82	2.24	16.98	7.24	4.79	4.9	3.98	8.32	1.86	28.18	6.17
COc1cc2c(c(OC)c1OC)/C(=C\c1ccc3ccc4ccc(/C=C5/C(=O)Nc6cc(OC)c(OC)c(OC)c65)nc4c3n1)C(=O)N2	26.3	13.8	3.39	70.79	14.45				10	4.27	12.9		93.3	5.23	67.61	85.1	74.13	18.62		64.6
COc1ccc(OC)c2c1NC(=O)/C2=C/c1cccc(/C=C2/C(=O)Nc3c(OC)ccc(OC)c32)c1	7.08	4.68	5.89	72.44	9.33		95.5		5.37	2.69	5.89		69.2	63.1	100	61.7	81.28	7.24		81.3
O=C1Nc2ccc(Cl)cc2/C1=C\c1ccc2ccc3ccc(/C=C4/C(=O)Nc5ccc(Cl)cc54)nc3c2n1	2.29	2.15	2.45	18.2	2.57		83.18		3.09	3.09	2.63	31.62	29.5	7.41	9.33	11.5	17.38	2.19	69.18	29.5
O=C1Nc2cc(Cl)ccc2/C1=C\c1cccc(/C=C2/C(=O)Nc3cc(Cl)ccc32)c1	3.09	2.29	2.14	7.59	3.39	100	11.22	37.15	2.45	2.4	2.57	11.22	8.91	4.68	5.89	5.25	8.51	2.19	44.67	6.92
COc1ccc2[nH]c(Cl)c(/C=C3/C(=O)N(C)c4cc5c(cc43)/C(=C\c3c(Cl)[nH]c4ccc(OC)cc34)C(=O)N5C)c2c1	1.78	1.74	1.95	4.9	1.78	89.1	6.17	21.88	3.16	2.24	2.04	11.75	4.69	4.68	4.07	4.9	4.47	2.04	12.59	6.31
O=C1Nc2cccc(F)c2/C1=C\c1cccc(/C=C2/C(=O)Nc3cccc(F)c32)c1	1.86	1.82	2.14	5.13	2.4	100	6.92	16.98	2	1.23	1.91	6.76	7.59	3.31	4.27	3.72	4.17	1.7	33.88	6.17
COc1cc2c(cc1C)NC(=O)/C2=C/c1ccc2ccc3ccc(/C=C4/C(=O)Nc5cc(C)c(OC)cc54)nc3c2n1	6.31	8.51	2.95	26.3	6.76		22.91		3.98	2.51	5.13	46.77	38.9	10.2	40.74	17.8	29.51	6.03	77.62	25.7
COc1ccc2c(c1)/C(=C\c1ccc3ccc4ccc(/C=C5/C(=O)N(C)c6ccc(OC)cc65)nc4c3n1)C(=O)N2C	2.34	3.16	2.57	12.88	2.57		56.23	64.57	3.09	3.16	2.63	13.49	28.2	6.31	17.78	4.79	5.89	2.14	89.13	18.6
CC[C@]1(O)C[C@H]2CN(CCc3c([nH]c4ccccc34)[C@@](C(=O)OC)(c3cc4c(cc3OC)N(C=O)[C@H]3[C@@](O)(C(=O)OC)[C@H](OC(C)=O)[C@]5(CC)C=CCN6CC[C@]43[C@@H]65)C2)C1 [VINCRISTINE]	0.32	0.13	0.13		0.25				0.32	0.1	0.2							0.16		
CN(C)c1ccc2[nH]c(Cl)c(/C=C3/C(=O)N(C)c4cc5c(cc43)/C(=C\c3c(Cl)[nH]c4ccc(N(C)C)cc34)C(=O)N5C)c2c1	9.77	7.08	10.72		18.2				4.17	17	14.5							27.54		
